Diaph act CS = compounds boosting diaphorase resazurin reduction – biochemical, uHTS, resorufin fluorescence, counter-screen for diaphorase-coupled primary assays, primary screen | Diaphorase/resazurin coupled assay, 16 min; stronger effect = higher value; 1 = vehicle wells, 0 = NADH-free wells | activation factor at 20 µM | hit rate 0.005% among 190,000;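 active = diaphorase activity raised at least twofold by the compound at 20 µM; inactive = activation factor below 2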
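Material: Clostridium kluyveri diaphorase, purified enzyme; Quantity: enzyme 0.07 U/mL final; Medium: HEPES pH 7.4 buffer with MgCl2 and Tween 20; Dosing: single compound dose of 20 µM, 1% DMSO final; Schedule: 16 min reaction at room temperature; Measured by: red resorufin fluorescence at 544/590 nm excitation/emission.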
WT yeast gro inh = growth inhibition of WT strain, primary screen, mitochondrial fusion inhibitor project, WT and mutant strains, chemical genetic; mitochondrial fusion phenotypic screen; inhibition, % at 10 µM; hit rate 2.1% among 190,000; in the data active = inhibition above about 58%; tested in S. cerevisiae
Diaphorase inh = diaphorase inhibitors and chemical oxidizers, primary screen, counter-screen for diaphorase-coupled primary assays, biochemical, uHTS, resorufin fluorescence; inhibition, % at 20 µM; diaphorase resazurin-to-resorufin fluorescence, NADH, 16 min; bacterial (C. kluyveri) enzyme, not human; AID 1217, 2008; hit rate 0.69% among 190,000;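 active = primary screen inhibition at 20 µM above a set limit, cut at about 50% in these data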
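Assay system: diaphorase enzyme from Clostridium kluyveri; Input: enzyme working solution with 0.14 U/mL diaphorase; Timing: 16 min at room temperature; Technique: resorufin fluorescence, excitation 544 nm, emission 590 nm; Benchmarks: positive control minus NADH, DMSO neutral control.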
G6PDH counter = L. mesenteroides G6PDH inhibitors, counter-screen for G6PDH-coupled screening assays, biochemical, Leuconostoc mesenteroides enzyme | inhibition, % at 5 µM | Purified L. mesenteroides G6PDH, diaphorase/resazurin coupled fluorescence, 45 min | glucose-6-phosphate dehydrogenase [Leuconostoc mesenteroides] | hit rate 0.12% among 200,000 | AID 1020, 2008
L major viab = Leishmania major promastigote growth inhibition, primary screen | Leishmania major promastigotes, resazurin fluorescence viability | inhibition, % at 10 µM | hit rate 9% among 200,000 | AID 1063, 2008;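 also: promastigotes grown with compound for 44 hours at 28 °C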
A number is an active result; . = inactive; / = no result shown. Rows were chosen to be rich in hits. Some 11% of all compounds tested hit in one or more screens of this group. Rule as the data show it, unless noted: active = inhibition above about 50%; inactive = the rest.

SMILES	Diaph act CS	WT yeast gro inh	Diaphorase inh	G6PDH counter	L major viab
CCc1nnc(NC(=O)CSc2nc3ccc(OC)cc3[nH]2)s1	.	.	.	.	.
Cc1cc(Cl)cc(Br)c1OCCNCC(C)O (configuration not stated)	.	.	.	.	.
CCCOc1ccc(C2C(C(=O)c3ccco3)=C(O)C(=O)N2CCN2CCOCC2)cc1OC (configuration not stated)	.	58	.	.	.
COc1ccc(NC(=O)/C=C/c2c(Cl)nc3ccccn23)cc1	.	.	.	.	.
O=C1C2C(C(=O)N1/N=C/c1ccc([N+](=O)[O-])o1)C1C=CC2C12CC2 (configuration not stated)	.	.	.	.	89.9
Cc1cccnc1Nc1nc(-c2ccc(O)cc2O)cs1	.	.	.	.	.
COc1ccc(-c2c(C)oc3c(CN4CCN(C)CC4)c(O)ccc3c2=O)cc1	.	.	.	.	99
O=C(Nc1ccc(Cc2ccncc2)cc1)c1ccc(S(=O)(=O)N2CCOCC2)cc1	.	.	.	.	99.1
CCCCN(CCCC)c1nc(OC)nc(-n2nnc(C(C)=O)c2C)n1	.	.	.	.	62.5
CC(O)CNCCCOc1ccc(Cl)cc1C(C)(C)C (configuration not stated)	.	.	.	.	72
CCn1c(COc2cccc(C)c2C)nnc1SCC(=O)N1CCN(c2ccc(OC)cc2)CC1	.	.	.	.	.
CCO[C@H]1OC(C(=O)NCc2ccccc2)=C[C@@H](c2cn(C(C)=O)c3ccccc23)[C@@H]1CCCO	.	.	.	.	82
Cc1ccc(NC(=S)Nc2cccc3cnccc23)cc1C	.	59	.	56	.
COCCN1C=C(C(=O)OC)C(c2ccc3c(c2)OCO3)C(C(=O)OC)=C1	.	.	.	.	.
COc1ccc(-c2cnc(OC(C)(C)C)nc2OC(C)(C)C)cc1OC	.	.	.	.	.
Cc1cc(N/N=C/c2ccc(Cl)cc2)nc(NCc2ccccc2)n1	.	.	.	.	94
COc1ccc(-n2nnc3c(SCC(=O)Nc4ccccc4F)ncnc32)cc1	.	.	.	.	.
N#C/C(=C\c1cccc(Oc2ccccc2)c1)C(=O)N1CCOCC1	.	.	.	.	.
CCOC(=O)C1(CCOc2ccccc2)CCN(Cc2ccc(C)o2)CC1	.	.	.	.	74
COc1cc(/C=N/Nc2ccc(Cl)c(C(=O)O)c2)ccc1OC(=O)c1ccco1	.	.	.	.	.
O=C(c1cc2ccccc2oc1=O)N(Cc1ccccc1)Cc1ccc2c(c1)OCO2	.	.	.	.	61.0
Clc1ccccc1-c1ccc(/C=N/Nc2nncc(-c3ccccc3)n2)o1	.	.	.	.	.
NC(=O)CNC(=O)[C@@H]1CC2(CC(c3ccc(Cl)cc3)=NO2)CN1C(=O)c1ccccc1 (some centres not stated)	.	.	.	.	.
O=C1NN(c2ccc(F)cc2)C(=O)/C1=C/c1cccs1	.	.	.	.	.
O=C(c1ccco1)N1CCN(CC2CC3C=CC2C3)CC1 (configuration not stated)	.	.	.	.	93.2
SMILES	Diaph act CS	WT yeast gro inh	Diaphorase inh	G6PDH counter	L major viab
CCn1c(SC)nnc1-c1ccc(S(=O)(=O)N2CCCCC2)cc1	/	/	/	/	.
CCC(C(=O)OC)n1c(-c2ccccc2)nc2ccccc2c1=O (configuration not stated)	.	60	.	.	.
N=c1n(CC(=O)c2ccc([N+](=O)[O-])cc2)c2ccccc2n1Cc1ccccc1Cl	.	.	.	.	101
O=C(CN1CCCCCC1)N/N=C/c1cccc(Cl)c1Cl	.	.	.	.	62
O=c1[nH][nH]c(-c2ccccc2)c1C=Nc1ccccc1	.	80.4	.	.	.
CCOC(=O)c1c(/N=C/N(C)C)sc(/C=N/Nc2ccccc2)c1-c1ccccc1	.	.	.	.	95
COc1ccc(/C=C/C(=O)c2ccc3c4c(cccc24)CC3)cc1	.	.	.	.	.
[O-][n+]1cccc2ncc3cscc3c21	.	.	.	.	.
O=C1c2ccccc2C(=O)c2c(NCCCN(CCO)CCO)cccc21	.	.	.	.	100
Cc1cccc(C)c1OCC(=O)NCC1CCCO1 (configuration not stated)	.	.	.	.	.
Cc1cc(-c2csc(NC(=O)c3ccc(C#N)cc3)n2)c(C)n1Cc1ccco1	.	.	.	.	51
O=C(c1cn(-c2ccccc2)nc1-c1ccc(F)cc1)N1CCCCC1	.	.	.	.	81
CCn1c(SCC(=O)NCc2ccco2)nnc1-c1c[nH]c2ccccc12	.	.	.	.	.
CCOC(=O)C1(CCc2ccccc2)CCN(Cc2cnc(N(C)C)s2)CC1	.	.	.	.	.
Cc1cc(C)c(C)c(OCCCn2ccnc2)c1	.	.	.	.	82
CC(/C=N/n1c(COc2ccccc2)n[nH]c1=S)=C\c1ccccc1	.	75	.	.	.
CCC(=O)Nc1nc2ccccc2n1Cc1ccc(C)cc1	.	.	.	.	99
COCCCNC(=O)c1ccc(Cn2c(=O)c3ccccc3n(CC(=O)NCCc3ccc(OC)c(OC)c3)c2=O)cc1	.	.	.	.	.
COC(=O)c1ccc(CSc2nc3c(c(=O)n2-c2ccc(F)cc2)SCC3)o1	.	.	.	.	100
CNc1ccc(Br)cc(C(=O)/C=C/c2cccc(Cl)c2Cl)c1=O	.	.	68	.	96
COc1ccccc1NC(=S)NCCc1ccccc1	.	.	.	.	.
O=[N+]([O-])c1ccc(-c2nc(NCc3ccccc3)c3ccccc3n2)cc1	.	.	.	.	.
COc1ccc(-c2nnc(SCc3nnc(-c4ccccc4)o3)n2-c2ccccc2)cc1	.	.	.	.	.
Oc1ccccc1N1CCN(CC(O)COCc2ccccc2Cl)CC1 (configuration not stated)	.	.	.	.	84.8
Cc1cccc(C)c1OC(=O)C(c1ccccc1)c1ccccc1	.	.	.	.	88.5
SMILES	Diaph act CS	WT yeast gro inh	Diaphorase inh	G6PDH counter	L major viab
O=C(c1ccccc1)c1ccc(OCC(O)CN2CCN(S(=O)(=O)N3CCCCC3)CC2)cc1 (configuration not stated)	.	.	.	.	.
Cc1ccc(Sc2ccc(CN3CCCCC3)cc2[N+](=O)[O-])cc1	.	61	.	.	79
CCn1c(NCc2ccccc2Cl)nc2ccccc21	.	.	.	.	51
CC(=O)c1ccc(OCCOc2ccc(Cl)c3cccnc23)cc1	.	.	.	.	.
C=CCOC(=O)c1ccc(-n2cnc(C)n2)nc1	.	.	.	.	.
COc1ccc(CC(=O)N2CCOCC2)cc1OC	.	87	.	.	.

Screens from PubChem BioAssay.
